These results are taken from ChEMBL document CHEMBL4373727, “Thienopyrimidinone Derivatives That Inhibit Bacterial tRNA (Guanine37-N1)-Methyltransferase (TrmD) by Restructuring the Active Site with a Tyrosine-Flipping Mechanism” (J Med Chem, 2019).

Converted amounts (≈) assume the structure as drawn. The source made the active and inactive calls. The calls are words filed in the database; no cut-off is given here.

The test system of experiment [1] is Streptococcus pneumoniae. Nature of the experiment: Bactericidal activity against Streptococcus pneumoniae ATCC 49619 assessed as reduction in CFU at 1 to 4 times MIC90 incubated for 24 hrs. The settings on record: ATCC 49619, 24 h, read-out: MBC99.9. The class given is functional.
For experiment [2], the system named is Pseudomonas aeruginosa. Put plainly: Bactericidal activity against Pseudomonas aeruginosa PA14 assessed as reduction in CFU at 1 to 4 times MIC90 incubated for 24 hrs. The class given is functional, organism-based.
For experiment [3], the system named is Salmonella enteritidis. Put plainly: Bactericidal activity against Salmonella enteritidis ATCC 13076 assessed as reduction in CFU at 1 to 4 times MIC90 incubated for 24 hrs. The class given is functional. Particulars: Salmonella enterica subsp. enterica serovar Enteritidis.
For experiment [4], the system named is Staphylococcus aureus. Put plainly: Antibacterial activity against methicillin-resistant Staphylococcus aureus ATCC 43300 incubated for 24 hrs by serial broth microdilution method. Particulars: ATCC 43300, 24 h. The class given is functional. The essentials: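 Growth read by OD600. MRSA in cation-adjusted Mueller–Hinton broth, M. smegmatis in complete 7H9. MIC50 and MIC90 are 50% and 90% growth inhibition versus drug-free controls. Two independent experiments, each in duplicate.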
(In general: In broth dilution the organism is exposed to a series of concentrations in liquid medium.)

Experiment [5] has as its system Staphylococcus aureus. Nature of the experiment: Bactericidal activity against methicillin-resistant Staphylococcus aureus ATCC 43300 assessed as reduction in CFU at 1 to 4 times MIC90 incubated for 24 hrs. Particulars: ATCC 43300, 24 h, read-out: MBC99.9. Type of experiment: functional.
The subject of experiment [6] is Streptococcus pneumoniae. Nature of the experiment: Antibacterial activity against Streptococcus pneumoniae ATCC 49619 incubated for 24 hrs by serial broth microdilution method. Type of experiment: functional. Particulars: ATCC 49619, 24 h. The procedure, abridged:
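Cultured in MH medium plus 3% defibrinated sheep blood at 37 °C, 5% CO2. Log-phase inoculum ~5×10^5 cells/mL was exposed to serial compound dilutions for 24 h. MIC50/MIC90 are relative to drug-free controls. Two independent experiments in duplicate.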

The subject of experiment [7] is Acinetobacter baumannii. Put plainly: Bactericidal activity against Acinetobacter baumannii ATCC 17961 assessed as reduction in CFU at 1 to 4 times MIC90 incubated for 24 hrs. The class given is functional. Particulars: ATCC 17961, 24 h, read-out: MBC99.9.
In experiment [8] the test system is Mycobacterium tuberculosis. Nature of the experiment: Antibacterial activity against Mycobacterium tuberculosis ATCC 27294 incubated for 7 days by broth dilution method. Type of experiment: functional. The settings on record: ATCC 27294, 168 h. The procedure, abridged: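 M. tuberculosis ATCC 27294 in complete 7H9 with 0.05% Tween 80, 0.5% glycerol and 10% ADC. Mid-log cells adjusted to OD600 0.1 and added 1:1 to 2-fold serial compound dilutions (highest 100 μM). Incubated 7 d at 37 °C with shaking at 80 rpm, then OD600 read. Isoniazid positive control. MIC50/MIC90 versus drug-free controls. Biological duplicates.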

In experiment [9] the test system is Mycolicibacterium smegmatis. Nature of the experiment: Bactericidal activity against Mycolicibacterium smegmatis MC2 155 assessed as reduction in CFU at 1 to 4 times MIC90 incubated for 24 hrs. The class given is functional. The settings on record: MC2 155, 24 h, read-out: MBC99.9.
Experiment [10] has as its target T1, tRNA (guanine-N(1)-)-methyltransferase (Staphylococcus aureus (strain NCTC 8325 / PS 47)) (UniProt Q2FZ43).
T1 sequence (whole entry): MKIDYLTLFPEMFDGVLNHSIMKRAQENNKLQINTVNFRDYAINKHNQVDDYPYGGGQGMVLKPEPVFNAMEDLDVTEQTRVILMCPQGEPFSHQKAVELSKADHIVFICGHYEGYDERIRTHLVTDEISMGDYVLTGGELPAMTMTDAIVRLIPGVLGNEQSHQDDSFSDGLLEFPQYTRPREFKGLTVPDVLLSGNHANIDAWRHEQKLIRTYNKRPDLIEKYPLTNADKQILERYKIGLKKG
Put plainly: Binding affinity to full length Staphylococcus aureus tRNA (guanine(37)-N1)-methyltransferase expressed in Escherichia coli BL21 (DE3) assessed as dissociation rate constant by surface plasmon resonance assay. The essentials: (§1)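 SPR at 25 °C. His-tagged TrmD (50 μg/mL) captured on an anti-His antibody surface (about 2200 RU), with a blank reference cell. Buffer: 50 mM Tris-HCl pH 8, 150 mM NaCl, 1 mM MgCl2, 1 mM DTT, 0.05% Tween-20. Analyte in 2-fold dilutions, injected lowest to highest at 30 μL/min, 30 s contact, 240 s dissociation. KD from steady-state affinity fit.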

For experiment [11], the target named is T2, tRNA (guanine-N(1)-)-methyltransferase (Pseudomonas aeruginosa (strain ATCC 15692 / DSM 22644 / CIP 104116 / JCM14847 / LMG 12228 / 1C / PRS 101 / PAO1), UniProt Q9HXQ1).
T2 sequence (Q9HXQ1 whole entry): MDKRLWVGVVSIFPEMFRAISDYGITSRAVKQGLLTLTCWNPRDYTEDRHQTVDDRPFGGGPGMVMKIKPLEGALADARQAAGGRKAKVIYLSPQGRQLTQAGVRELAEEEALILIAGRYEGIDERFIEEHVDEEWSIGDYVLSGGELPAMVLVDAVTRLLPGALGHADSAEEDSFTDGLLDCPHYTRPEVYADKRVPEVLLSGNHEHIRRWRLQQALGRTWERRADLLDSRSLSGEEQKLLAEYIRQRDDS
Put plainly: Binding affinity to Pseudomonas aeruginosa tRNA (guanine(37)-N1)-methyltransferase (Leu5 to Asp25 residues) expressed in Escherichia coli BL21 (DE3) Rosetta T1R cells by surface plasmon resonance assay. The procedure, abridged:
as §1
On the technique in general: Surface plasmon resonance follows binding to a sensor surface in real time, without labels.

Experiment [12] deals with T3, tRNA (guanine-N(1)-)-methyltransferase (Pseudomonas aeruginosa (strain ATCC 15692 / DSM 22644 / CIP 104116 / JCM14847 / LMG 12228 / 1C / PRS 101 / PAO1)) (UniProt Q9HXQ1).
T3 sequence (whole entry): T2 sequence (Q9HXQ1 whole entry)
Nature of the experiment: Binding affinity to Pseudomonas aeruginosa tRNA (guanine(37)-N1)-methyltransferase (Leu5 to Asp25 residues) expressed in Escherichia coli BL21 (DE3) Rosetta T1R cells assessed as association rate constant by surface plasmon resonance assay. The procedure, abridged:
as §1

The target of experiment [13] is T3, tRNA (guanine-N(1)-)-methyltransferase (Pseudomonas aeruginosa (strain ATCC 15692 / DSM 22644 / CIP 104116 / JCM14847 / LMG 12228 / 1C / PRS 101 / PAO1)). Nature of the experiment: Inhibition of Pseudomonas aeruginosa tRNA (guanine(37)-N1)-methyltransferase (Leu5 to Asp25 residues) expressed in Escherichia coli BL21 (DE3) Rosetta T1R cells assessed as reduction in S-adenosyl-L-homocysteine production preincubated for 30 mins followed by 1.5 to 15 uM of tRNALeu(CAG) substrate and SAM addition and measured after 60 mins by MTase-Glo assay.

Experiment [14] shares this target. Nature of the experiment: Binding affinity to Pseudomonas aeruginosa tRNA (guanine(37)-N1)-methyltransferase (Leu5 to Asp25 residues) expressed in Escherichia coli BL21 (DE3) Rosetta T1R cells assessed as dissociation rate constant by surface plasmon resonance assay. The essentials: as §1
The target in experiment [15] is T1, tRNA (guanine-N(1)-)-methyltransferase (Staphylococcus aureus (strain NCTC 8325 / PS 47)). Put plainly: Binding affinity to full length Staphylococcus aureus tRNA (guanine(37)-N1)-methyltransferase expressed in Escherichia coli BL21 (DE3) assessed as thermal stabilization of protein by measuring change in melting temperature at 0.1 mM by SYPRO orange based thermal shift assay.

Broadly, the MIC50 is an inhibitory concentration at the 50% level, which refers to growth in some studies and to a panel of isolates in others. Low values mean higher susceptibility, high ones lower susceptibility. For orientation: MIC90 means an inhibitory concentration at the 90% level, which refers to growth in some studies and to a panel of isolates in others. A lower MIC90 goes with higher susceptibility. For the compound `CCCCCCCCCCNCc1ccc(CNC(=O)c2csc3nc[nH]c(=O)c23)cc1`, the MBC in experiment [1] is over 100 µM; in experiment [5], 34 µM (≈ 15.5 µg/mL); in experiment [7] it was over 100 µM; in [9], 36 µM (≈ 16.4 µg/mL). For the same compound, the MBC99.9 result in [2] and in experiment [3] was “inactive” in each case. Also, the MIC50 in experiment [4] was 6 µM (≈ 2.73 µg/mL); in experiment [6] it was 34 µM (≈ 15.5 µg/mL); in [8] it was 22 µM (≈ 10 µg/mL). Moreover, the MIC90 in [4] was found to be 8.5 µM (≈ 3.86 µg/mL); in experiment [6] it was 56 µM (≈ 25.5 µg/mL); in experiment [8] it was 43 µM (≈ 19.5 µg/mL).
The Kd is a measure of binding affinity in units of concentration. As for `CCCCCCCCNCc1ccc(CNC(=O)c2csc3nc[nH]c(=O)c23)cc1`, the Kdiss in experiment [10] was 9.15 s⁻¹; in [14] it was 0.0218 s⁻¹. The compound also displayed a dissociation constant (Kd) in [11] of 1.6 nM. Further, the MBC was over 100 µM in experiment [1], 54 µM (≈ 23 µg/mL) in [5], over 100 µM in experiment [7] and over 100 µM in experiment [9]. Besides, the MBC99.9 entry in experiment [2] and in experiment [3] was “inactive” in each case. Besides, the MIC50 in [4] came out at 31 µM (≈ 13.2 µg/mL); in [6], 60 µM (≈ 25.6 µg/mL); in [8], 78 µM (≈ 33.3 µg/mL). Besides, the MIC90 is 36 µM (≈ 15.4 µg/mL) in experiment [4], 73 µM (≈ 31.1 µg/mL) in experiment [6] and over 100 µM in experiment [8]. Further, the Ka in experiment [12] was 1.35e+07 M⁻¹ s⁻¹. The inhibition entry in [13] was “Dose-dependent effect”.
For orientation: ΔTm means the change in melting temperature against a reference sample. Take `NC1CCN(Cc2ccc(CNC(=O)c3csc4nc[nH]c(=O)c34)cc2)CC1`: the Kdiss in [10] turned out to be 1.65 s⁻¹; in [14], 0.0117 s⁻¹. Besides, in experiment [11], the affinity, expressed as Kd, was 91 nM. Moreover, the Ka in experiment [12] worked out at 128000 M⁻¹ s⁻¹. Also, the ΔTm in [15] was in the range of 1 to 13 °C.
